# UHRF1 MBD2 ctr: human UHRF1 methylated DNA binding inhibitors | Q96T88 | UHRF1 binding to methylated oligo, TR-FRET | inhibition, % at 4.4 µM | 0.75% of 370,000 active | AID 687016; in the data active = inhibition above about 21%;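 note: UHRF1 SRA domain binding a hemimethylated CpG hairpin DNA probe; 0% = median of test compound wells and 100% = reference inhibitor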
# LEDGF integ inh: blocks HIV-1 LEDGF/p75-dependent DNA integration; TR-FRET IN-LEDGF/p75 DNA integration, Eu/Cy5; inhibition, % at 3.7 µM; 0.64% of 370,000 active;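 active = inhibition above the screen-wide mean plus 3 SD, cut at about 13% in these data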;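 note: signal is the Cy5 over europium emission ratio at 671 and 618 nm; 0% = plate median of compound wells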
# ABHD5-PLIN5 inh: ABHD5-PLIN5 protein interaction inhibition; AID 602281; 0.78% of 360,000 active; Split G. princeps luciferase complementation, luminescence, 4 h; Q00G26+Q8WTS1; inhibition, % at 4 µM;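 active = inhibition above the mean inhibition across every tested compound plus 3 SD, cut at about 22% in these data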;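 note: 0% = DMSO only wells and the 100% control is not disclosed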
# MBD2 inh: MBD2-methylated oligo binding inhibition; inhibition, % at 4.4 µM; Q9UBB5; 0.31% of 370,000 active; TR-FRET, MBD2 binding to methylated oligonucleotide; in the data active = inhibition above about 13%
# PRMT1 inh: blocks human protein arginine methyltransferase 1; Q99873; recombinant PRMT1, activity-based probe fluorescence polarization; inhibition, % at 2.79 µM; 1.3% of 370,000 active; AID 652257;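 active = inhibition above about 21% made by adding two undisclosed values, limit read from the data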
# RBBP9 inh: human RBBP9 hydrolase inhibition | O75884 | recombinant RBBP9, FP-Rh probe fluorescence polarization | inhibition, % at 7.94 µM | 0.2% of 220,000 active | AID 1515;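 active = inhibition above the campaign mean of all tested compounds plus 3 SD, cut at about 14% in these data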;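 note: plate controls were DMSO wells with RBBP9 for no effect and wells lacking RBBP9 protein for full effect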
#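 System: RBBP9 protein / Buffer or medium: Tris/NaCl buffer pH 8.0 with 0.1% Pluronic / Probe or stimulus: Serine-hydrolase probe FP-Rh, 375 nM pre-mixing / Dosing: 7.94 µM single dose, 0.794% DMSO / Times: enzyme-compound preincubation 30 min, then probe labeling 45 min, 25 °C / Technique: fluorescence polarization (mP), excitation 525 nm, emission 598 nm / Replication: singlicate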
# ABHD5 PLIN5 conf: confirmation of human ABHD5-PLIN5 interaction inhibitors; shares compounds with ABHD5-PLIN5 inh; biochemical ABHD5-PLIN5 interaction, luminescence; inhibition, % at 4 µM; 67% of 2,200 active; AID 651612; in the data active = inhibition above about 23%;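 note: 0% = DMSO vehicle wells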
# HNF4 split-luc: active in HNF4 split-luciferase counter-screen for ABHD5-PLIN5 inhibitors; shares compounds with ABHD5-PLIN5 inh; HNF4 dimerization, luminescence, biochemical; inhibition, % at 4 µM; 77% of 2,200 active;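 active = mean inhibition across replicate wells exceeding the computed hit threshold, cut at about 13% in these data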;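 note: light from luciferase halves that rejoin when HNF4 fusion proteins dimerize; 0% = DMSO only wells and the 100% control is not given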
# * hit, by the source's call; . = not tested or not shown; ! = not confirmed by another sample. Compounds with a hit are over-represented: about 3.1% of the library has one in this group of screens.
SMILES,UHRF1 MBD2 ctr,LEDGF integ inh,ABHD5-PLIN5 inh,MBD2 inh,PRMT1 inh,RBBP9 inh,ABHD5 PLIN5 conf,HNF4 split-luc
COC(=O)C1CN(Cc2ccccc2)CCS(=O)(=O)N1Cc1cn(Cc2ccccc2)nn1 (configuration not stated),9.1,6.3,.,5.7,0.5,.,.,.
CCC(=O)Nc1cccc(C(=O)/C=C/c2ccccc2)c1,-2.6,-1.1,67.6*,-6.3,2.4,-2.2,75.0*,53.1*
Cc1ccc(C(=O)C=CC=Cc2ccccc2)cc1,-0.7,-4.0,8.6,-3.2,-2.9,.,.,.
COC(=O)c1ccc2nc(C3CCCCC3)c(Cc3ccccc3OC)n2c1,12.0,5.9,.,-1.8,-4.4,.,.,.
CC1CCN(CCc2nc3cc(NC(=O)COc4ccc(Cl)cc4)ccc3n2C)CC1,3.0,-2.5,23.2*,0.6,-0.1,.,8.1,4.0
CCCNC(=O)Nc1ccc2c(c1)N(C)C(=O)c1ccccc1S2,0.0,-1.1,32.7*,0.3,1.6,-2.5,53.8*,4.0
CC(C)c1[nH]nc2c1C(c1cccc(C(F)(F)F)c1)N(c1ccccc1)C2=O (configuration not stated),1.9,3.6,.,6.4,3.7,.,.,.
O=C1Nc2ccc(Cl)cc2/C1=C/C1CC=CCC1 (configuration not stated),-4.2,0.3,30.1*,-1.5,-0.1,-1.1,54.8*,38.9*
CCOC(=O)C1=C(C)N=c2s/c(=C3\C(=O)Nc4ccccc43)c(=O)n2C1c1ccc2c(c1)OCO2 (configuration not stated),-8.7,-4.3,26.7*,-0.9,21.1,2.0,5.1,-14.4
CC(C)C[C@@H](CNCC(=O)[C@H](C)NC(=O)c1[nH]cnc1C(=O)N[C@@H](C)CN)NC(=O)c1nc[nH]c1C(=O)N[C@@H](Cc1ccccc1)C(=O)O,13.5,-4.7,3.9,-3.5,5.5,.,.,.
NC(=O)c1ccc(-c2ccc(Br)cc2)o1,1.8,0.4,11.9,-1.4,1.3,-2.0,.,.
Cc1cc(=O)oc2c(C(=O)/C=C/c3ccccc3)c(O)ccc12,0.8,2.0,8.2,-1.5,2.6,-5.0,.,.
CCOC(=O)Nc1ccc2c(c1)N(C(=O)CCN1CCOCC1)c1ccccc1S2=O (configuration not stated),0.4,0.6,27.4*,-11.2,7.2,-7.2,6.5,41.9*
CCn1c2ccccc2c2n[nH]c(=S)nc21,-4.5,-1.2,-9.8,-4.7,0.7,.,.,.
Cc1cccc(C)c1NC(=O)C(c1ccccc1)n1c(=O)c(-c2ccco2)nc2ccccc21 (configuration not stated),-2.7,1.4,88.1*,1.6,12.3,.,56.0*,22.6*
C=C1C(=O)[C@]23C[C@H]1CCC2[C@@]1(C)C(C[C@@H]3O)[C@](C)(C(=O)OC)CC[C@@H]1OC(C)=O (some centres not stated),0.1,-4.5,77.6*,5.0,24.2*,.,84.7*,108.7*
Cc1nc2sc(C(c3ccccc3)N3CCOCC3)c(O)n2n1 (configuration not stated),-3.9,-0.5,3.3,0.0,-0.4,2.4,.,.
O=C(/C=C/c1ccccc1)c1ccc2c(c1)OCO2,-0.1,-5.1,29.6*,3.4,-0.8,-3.4,49.8*,34.4*
Cc1ccccc1OCCCN1C(=O)C(=O)c2cccc(C)c21,-1.0,5.0,27.5*,-4.9,-2.9,-1.4,49.0*,47.8*
Cn1c(SCC(=O)OCc2ccccc2)nnc1-c1ccco1,9.2,-0.9,3.6,5.8,6.2,1.0,.,.
